Reference: ChEMBL document CHEMBL4613300, “Pharmacophore-Based Virtual Screening for Identification of Negative Modulators of GLI1 as Potential Anticancer Agents” (ACS Med Chem Lett, 2020)
Activity calls are given as the source filed them. The rule behind the calls is not given here.

Assays:
A-375 [1] = assay: Antiproliferative activity against human A375 cells transfected with lentivrus-encoding shRNA against GLI2 assessed as reduction in cell viability incubated for 72 hrs by trypan blue or crystal violet staining based assay; format: functional
Summary of the method: (§1)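 A375 melanoma cells transduced with control lentivirus (LV-c), LV-shGLI1 or LV-shGLI2, with knockdown checked by Western blot (HSP90 loading control). Cells treated with DMSO or compound at the indicated doses for 72 h, then viability read. Values are mean ± SD of at least three independent experiments.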

[2] = target: T1, Zinc finger protein GLI1 (Homo sapiens) (UniProt P08151); assay: Inhibition of GLI1 transcriptional activity in human A375 cells assessed as downregulation of PTCH1 mRNA expression at 5 uM incubated for 48 hrs by qPCR analysis; format: cell-based; conditions: A-375
T1 sequence (whole entry): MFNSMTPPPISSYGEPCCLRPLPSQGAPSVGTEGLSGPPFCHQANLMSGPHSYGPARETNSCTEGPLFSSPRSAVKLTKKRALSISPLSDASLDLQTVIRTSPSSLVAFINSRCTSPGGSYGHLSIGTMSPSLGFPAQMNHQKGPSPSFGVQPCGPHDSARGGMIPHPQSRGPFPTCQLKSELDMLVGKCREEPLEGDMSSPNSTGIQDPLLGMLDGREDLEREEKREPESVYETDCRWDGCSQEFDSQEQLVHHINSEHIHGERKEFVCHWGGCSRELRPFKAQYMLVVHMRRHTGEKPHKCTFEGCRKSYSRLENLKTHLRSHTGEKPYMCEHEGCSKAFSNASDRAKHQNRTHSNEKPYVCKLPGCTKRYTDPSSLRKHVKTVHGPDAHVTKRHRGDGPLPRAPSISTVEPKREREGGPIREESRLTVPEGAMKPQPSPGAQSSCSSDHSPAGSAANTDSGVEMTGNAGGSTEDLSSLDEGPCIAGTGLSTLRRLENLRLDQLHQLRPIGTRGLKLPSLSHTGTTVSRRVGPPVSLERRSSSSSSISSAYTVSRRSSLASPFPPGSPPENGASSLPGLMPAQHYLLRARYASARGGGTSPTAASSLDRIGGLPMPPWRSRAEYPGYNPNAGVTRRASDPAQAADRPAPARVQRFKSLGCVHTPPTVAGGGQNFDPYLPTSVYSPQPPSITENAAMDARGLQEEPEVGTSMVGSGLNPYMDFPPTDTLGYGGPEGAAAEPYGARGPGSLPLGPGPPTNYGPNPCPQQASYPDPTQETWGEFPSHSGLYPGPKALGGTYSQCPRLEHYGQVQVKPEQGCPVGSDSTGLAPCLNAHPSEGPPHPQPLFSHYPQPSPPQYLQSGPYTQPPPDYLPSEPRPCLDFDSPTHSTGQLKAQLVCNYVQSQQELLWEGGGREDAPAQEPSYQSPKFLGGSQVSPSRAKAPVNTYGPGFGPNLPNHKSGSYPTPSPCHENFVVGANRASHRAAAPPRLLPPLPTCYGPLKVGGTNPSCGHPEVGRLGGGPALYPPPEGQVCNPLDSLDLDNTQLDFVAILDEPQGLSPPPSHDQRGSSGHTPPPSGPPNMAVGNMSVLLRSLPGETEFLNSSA
Summary of the method: (§2)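 A375 cells treated with compound (5 μM) or DMSO for 48 h. mRNA measured by qPCR as gene/(mean of HPRT and EIF2α) ratio, DMSO control set to 1. Mean ± SD.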

[3] = target: T2, Zinc finger protein GLI1 (Mus musculus) (UniProt P47806); assay: Inhibition of GLI1 transcriptional activity in HH-responsive mouse NIH3T3 cells assessed as reduction in SAG-induced luciferase activity at 5 uM incubated for 48 hrs by luciferase reporter gene assay relative to control; format: cell-based
T2 sequence (whole entry): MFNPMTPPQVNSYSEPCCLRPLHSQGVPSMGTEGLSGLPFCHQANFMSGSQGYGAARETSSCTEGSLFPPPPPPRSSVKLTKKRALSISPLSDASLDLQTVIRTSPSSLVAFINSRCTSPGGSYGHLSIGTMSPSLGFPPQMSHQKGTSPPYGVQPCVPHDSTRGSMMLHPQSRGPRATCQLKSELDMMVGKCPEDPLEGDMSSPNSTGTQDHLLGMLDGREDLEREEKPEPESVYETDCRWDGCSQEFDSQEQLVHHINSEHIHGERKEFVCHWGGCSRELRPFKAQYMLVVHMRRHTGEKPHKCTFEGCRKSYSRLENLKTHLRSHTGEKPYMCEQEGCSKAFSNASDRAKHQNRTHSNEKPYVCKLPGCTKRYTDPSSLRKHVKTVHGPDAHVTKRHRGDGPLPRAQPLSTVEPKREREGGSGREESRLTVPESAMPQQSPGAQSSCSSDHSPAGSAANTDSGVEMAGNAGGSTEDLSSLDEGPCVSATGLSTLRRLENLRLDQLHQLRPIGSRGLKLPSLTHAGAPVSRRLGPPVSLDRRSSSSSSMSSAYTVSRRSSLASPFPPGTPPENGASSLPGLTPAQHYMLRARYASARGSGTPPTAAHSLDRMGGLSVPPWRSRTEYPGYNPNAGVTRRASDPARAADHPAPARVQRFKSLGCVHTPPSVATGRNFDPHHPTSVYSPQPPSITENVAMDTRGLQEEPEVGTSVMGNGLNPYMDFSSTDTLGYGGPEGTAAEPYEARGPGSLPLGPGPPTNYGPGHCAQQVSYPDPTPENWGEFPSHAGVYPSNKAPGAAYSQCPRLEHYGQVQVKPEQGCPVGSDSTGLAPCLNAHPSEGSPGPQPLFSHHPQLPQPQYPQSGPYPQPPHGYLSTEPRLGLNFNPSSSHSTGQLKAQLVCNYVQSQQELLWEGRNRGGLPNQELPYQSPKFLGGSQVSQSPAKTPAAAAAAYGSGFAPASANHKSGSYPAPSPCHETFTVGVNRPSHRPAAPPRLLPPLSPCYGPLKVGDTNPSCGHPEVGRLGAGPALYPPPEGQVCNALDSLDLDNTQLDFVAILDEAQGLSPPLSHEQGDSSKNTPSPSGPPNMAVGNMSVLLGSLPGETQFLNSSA
Summary of the method: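 HH-responsive NIH3T3 cells carrying a GLI-dependent firefly luciferase reporter with renilla control, treated 48 h with 100 nM SAG plus compound (5 μM). Firefly/renilla ratio normalised to SAG-only cells set at 100%, reported as percent inhibition.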

[4] = target: T1, Zinc finger protein GLI1 (Homo sapiens); assay: Inhibition of GLI1 transcriptional activity in human A375 cells assessed as downregulation of GLI2 mRNA expression at 5 uM incubated for 48 hrs by qPCR analysis; format: cell-based; conditions: A-375; summary of the method: as §2
[5] = target: T1, Zinc finger protein GLI1 (Homo sapiens); assay: Inhibition of GLI1 transcriptional activity in human A375 cells assessed as downregulation of GLI1 mRNA expression at 5 uM incubated for 48 hrs by qPCR analysis; format: cell-based; conditions: A-375; summary of the method: as §2
[6] = target: T1, Zinc finger protein GLI1 (Homo sapiens); assay: Inhibition of GLI1 transcriptional activity in human A375 cells assessed as downregulation of HIP1 mRNA expression at 5 uM incubated for 48 hrs by qPCR analysis; format: cell-based; conditions: A-375; summary of the method: as §2
[7] = target: T1, Zinc finger protein GLI1 (Homo sapiens); assay: Inhibition of GLI1 transcriptional activity in human A375 cells assessed as downregulation of Cyclin D1 mRNA expression at 5 uM incubated for 48 hrs by qPCR analysis; format: cell-based; conditions: A-375; summary of the method: as §2
A-375 [8] = assay: Antiproliferative activity against human A375 cells transfected with lentivrus-encoding shRNA against GLI1 assessed as reduction in cell viability incubated for 72 hrs by trypan blue or crystal violet staining based assay; format: functional; summary of the method: as §1
A-375 [9] = assay: Antiproliferative activity against human A375 cells assessed as reduction in cell viability incubated for 72 hrs by trypan blue or crystal violet staining based assay; format: functional; conditions: Homo sapiens, A-375, 72 h; read-out: IC50
[10] = target: T2, Zinc finger protein GLI1 (Mus musculus); assay: Inhibition of GLI1 transcriptional activity in HH-responsive mouse NIH3T3 cells assessed as reduction in GLI1 protein expression at 5 uM incubated for 48 hrs in presence of SAG by Western blot analysis; format: cell-based
Summary of the method: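 Murine NIH3T3 cells given 100 nM SAG plus compound (5 μM) or DMSO for 48 h. Endogenous GLI1 protein measured by Western blot with HSP90 as loading control, band quantified against SAG-treated cells.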

MCF-10A = assay: Cytotoxicity against human MCF10A cells assessed as reduction in cell viability incubated for 72 hrs by trypan blue or crystal violet staining based assay
Daoy = assay: Antiproliferative activity against human DaOY cells assessed as reduction in cell viability incubated for 72 hrs by trypan blue or crystal violet staining based assay; format: functional; conditions: Homo sapiens, Daoy, 72 h; read-out: IC50

inhibition [2]: Active
inhibition [3]: 49%
inhibition [4]: Active
inhibition [5]: Active
inhibition [6]: Active
inhibition [7]: Active
IC50 (A-375 [9]): 1.2 µM
inhibition [10]: Active
SMILES: O=C(NC1CCCc2ccccc21)c1cnn2c(C(F)(F)F)cc(-c3cccs3)nc12 (configuration not stated)
Activity (A-375 [1]): inactive
Activity (A-375 [8]): inactive
Activity (MCF-10A): Non-Toxic
IC50 (Daoy): 4.4 µM
